Compounds with a hit are over-represented: about 4.8% of the library has one in this group of screens.
GPR7 antagonist: blocks human GPR7 receptor signaling. GPR7-expressing cells, fluorescence antagonist assay. inhibition, % at 4.4 µM. 290,000 compounds, 1.1% hits; in the data active means inhibition above about 16%, passing the limit was not always enough;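 further: cells stimulated with the agonist NPW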
Target sequence (P48145 whole entry, looked up): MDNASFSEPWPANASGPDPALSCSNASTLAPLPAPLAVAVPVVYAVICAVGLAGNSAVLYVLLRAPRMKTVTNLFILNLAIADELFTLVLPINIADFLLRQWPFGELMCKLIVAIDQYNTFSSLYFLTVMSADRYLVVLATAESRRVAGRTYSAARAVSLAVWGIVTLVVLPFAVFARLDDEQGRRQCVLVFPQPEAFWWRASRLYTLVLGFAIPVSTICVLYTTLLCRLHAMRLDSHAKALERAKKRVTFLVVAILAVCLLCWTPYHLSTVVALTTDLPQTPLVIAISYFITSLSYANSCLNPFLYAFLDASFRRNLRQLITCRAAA
T cruzi inh: blocks replication of Trypanosoma cruzi. 300,000 compounds, 1.4% hits. AID 1885. T. cruzi beta-gal in NIH3T3, luminescence, 90 h. inhibition, % (test concentration not listed);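 active means mean inhibition across valid replicates above about 55%, limit read from the data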;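 further: signal also drops with host cell toxicity which is not excluded here; higher percent means less beta-gal luminescence so fewer parasites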
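System: mouse NIH/3T3 fibroblasts infected with β-gal-expressing T. cruzi Tulahuen C4 / Input: NIH/3T3 cells, 5,000 per well / Buffer or medium: Low-serum DMEM with 2% FBS / Probe or stimulus: 5000 reporter trypomastigotes per well / Schedule: ≥90 h infection period, 3 h prior cell attachment / Measured by: GalScreen luminescence, 60 min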
697 NFkB inh: inhibitors of the PMA/ionomycin-induced NF-kB reporter in 697 B cells; 697 B-cell NF-kB luciferase reporter, 16 h; inhibition, % at 4 µM; 330,000 compounds, 0.33% hits; AID 435022; in the data active means inhibition above about 35%
HSF1 inhib: HSF1 inhibition; NIH3T3-HGL HSE-luciferase, MG132-induced, luminescence 8 h; hits give low values; activity change, negative = inhibition, % at 7.5 µM (by protocol); 300,000 compounds, 0.77% hits; AID 2098;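 active means more than half of replicate wells show activity change below -50%, luminescence cut by over half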;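 further: luciferase reports HSF-1 transcriptional activity via heat shock element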
Jurkat NFkB inh: lowers PMA/ionomycin-induced NF-kB signal in Jurkat cells. PMA/ionomycin-induced NF-kB luciferase reporter, luminescence. inhibition, % at 4 µM. 330,000 compounds, 0.53% hits. AID 435003; in the data active means inhibition above about 50%
HSF-1 act: increases HSF-1 driven luciferase reporter signal; NIH3T3-HGL HSF-1 luciferase reporter, MG132, 8 h; 100% = twice DMSO control signal; activation, % at 9 µM; 300,000 compounds, 1.7% hits;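 active means mean replicate activation of at least 50% with a set share of replicates each reaching 50%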
Large screens that a line does not name were inactive.

O=C(C#Cc1cccc([N+](=O)[O-])c1)c1ccccc1	HSF-1 act 96.7
CSCCC(NS(=O)(=O)c1ccc(C)cc1)C(=O)N1CCN(C(C)=O)CC1 (stereo not given)	none (no result: GPR7 antagonist)
O=c1ccc2ccc(Oc3ccc([N+](=O)[O-])cc3[N+](=O)[O-])cc2o1	HSF-1 act 68.2
CC1CCN(C(=O)COC(=O)c2ccc([N+](=O)[O-])o2)CC1	none (no result: GPR7 antagonist, T cruzi inh, HSF1 inhib, HSF-1 act)
Cc1cc(-c2ccc(C(C)C)c(S(=O)(=O)NCCN3CCC(C)CC3)c2)on1	HSF-1 act 67
CCc1cccc2c(C(=O)C(NC(C)CC)c3ccccc3)c[nH]c12 (stereo not given)	none
COc1ccc(S(=O)(=O)N2CCN(CCC(=O)Nc3ccccc3F)CC2)cc1	none
O=C(NCc1cccnc1)/C(=C\c1ccc(-c2cccc(Cl)c2)o1)S(=O)(=O)c1ccccc1	GPR7 antagonist 20 (no result: 697 NFkB inh, Jurkat NFkB inh)
Cc1cc(Br)ccc1NC(=O)CN1C(=O)C2C3CC(c4ccccc4)C(C3)C2C1=O (stereo not given)	T cruzi inh 56
CC(C)CC(=O)Nc1cccc(NC(=O)CC(C)C)n1	none
Cc1ccc(C)c(NC(=O)CS(=O)(=O)c2cn(C)c3ccccc23)c1	HSF-1 act 54
Cc1nc2nc(CCNS(=O)(=O)c3ccc(Cl)cc3)cn2nc1C	none
CSc1cccc(NC(=O)CN(C)S(=O)(=O)c2ccc(F)cc2)c1	none
CCOc1cc(-c2c(C#N)c(N)nc3c2CCc2ccccc2-3)ccc1O	none
O=c1[nH]c(SCc2ccc(Cl)cc2)nc2ccccc12	HSF-1 act 65.9
CC(Nc1cccc(F)c1)C(=O)Nc1ccc(S(N)(=O)=O)cc1 (stereo not given)	none
Cc1ccc(C2=NN(C(=O)CCl)C(c3cccs3)C2)o1 (stereo not given)	HSF-1 act 58.4
CSCCC1NC(=O)N(CC(=O)Nc2ccc(-c3ccccc3)cc2)C1=O (stereo not given)	none
Cc1ccc(C(=O)Nc2ccc(N3CCN(C)CC3)cc2)c(Cl)c1	none
CCCN1Cc2cccc(C(=O)N3CCN(c4ccc(OC)cc4)CC3)c2C1=O	HSF1 inhib -59.6
Cc1ccc(NC(=O)N(Cc2cccnc2)Cc2ccco2)cc1C	T cruzi inh 67.2
Cc1ccc(NC(=O)c2snc3ccc(Cl)cc23)cc1C	HSF-1 act 56.0
CCC(C)c1ccccc1NC(=O)COC(=O)c1ccc(N2CCCC2)c([N+](=O)[O-])c1 (stereo not given)	none
Cc1nc(-c2ccc(C(=O)Nc3cccc(Br)c3)cc2)cs1	HSF-1 act 56
S=C(NCc1ccccn1)Nc1cccc(Cl)c1	HSF-1 act 59.8
CCN1C(=O)C(CC(=O)Nc2ccc(OC)cc2)N(CCCN2CCN(c3ccc(OC)cc3)CC2)C1=S (stereo not given)	none
COc1ccc(NC(=O)Cc2nnc(SCC(=O)Nc3ccc(F)cc3)n2C)cc1	none
CCSC1(SCC)N=C(N)C2(C#N)C(c3ccc(OC)c(OC)c3OC)C12C#N (stereo not given)	HSF-1 act 197.8 (no result: GPR7 antagonist)
CCc1cccc(C)c1NC(=O)C1CCCO1 (stereo not given)	none
O=C(NCCCN1CCOCC1)c1ccc(Sc2ccc(F)cc2)c([N+](=O)[O-])c1	T cruzi inh 61
COc1cc(-c2nc3n(n2)C(c2ccncc2)C2=C(CCCC2=O)N3)cc(OC)c1OC (stereo not given)	none
CC(C)CN(C(=O)CN(C)CC(=O)Nc1ccc(Cl)c(C(F)(F)F)c1)c1c(N)n(CC(C)C)c(=O)[nH]c1=O	none (no result: GPR7 antagonist, T cruzi inh, HSF1 inhib, HSF-1 act)
COc1ccc(C(CCNCc2ccccc2)c2ccc(F)cc2)cc1 (stereo not given)	HSF-1 act inconclusive
CSc1ccccc1C(=O)Nc1cc(C)ccc1C	HSF-1 act 58.0
CCOc1ccc(NC(=O)CC2C(=O)N(CC)C(=S)N2NC(=O)c2ccncc2)cc1 (stereo not given)	none
O=C1/C(=C/c2ccc([N+](=O)[O-])cc2)C=C(c2ccccc2)N1c1ccccc1	none
CS(=O)(=O)c1ccc2nc(NC(=O)c3ccccc3)sc2c1	none
COc1ccc(C(=O)N/N=C(\Cc2ncc[nH]2)c2ccccc2)cc1	T cruzi inh 66
OC(CN1CCCCC1)Cn1c2ccc(Cl)cc2c2cc(Cl)ccc21 (stereo not given)	T cruzi inh 82
NC(=S)Nc1ccc(S(=O)(=O)c2ccc(NC(N)=S)cc2)cc1	none
COc1ccc([C@H]2/C=C\CN(S(=O)(=O)c3ccc4ccccc4c3)[C@@H](C)C(=O)N2Cc2ccc(F)cc2)cc1	T cruzi inh 59 (no result: GPR7 antagonist, HSF-1 act)
COc1ccc(-c2cc(CS(=O)(=O)c3ccccc3)on2)cc1	HSF-1 act 63.7
COc1ccc(NC(=O)CCSc2ccc(F)cc2)cc1	HSF-1 act 55
CCCCCc1ccc(OCCOCCn2c[n+](C)c3ccccc32)c(CCCCC)c1	GPR7 antagonist 39.8 (no result: 697 NFkB inh, Jurkat NFkB inh)
CCOC(=O)CSc1ccc2nnc(-c3ccncc3)n2n1	HSF-1 act 55
CCOc1ccc(N2CC(C(=O)Nc3ccc4c(c3)OCO4)CC2=O)cc1 (stereo not given)	none
CC(C)(C)c1ccc(CN2C3=NCCCN3c3ccccc32)cc1	T cruzi inh 69
O=C(CSc1ccc2nnc(-c3ccc(F)cc3)n2n1)NCC1CCCO1 (stereo not given)	none
CCOc1ccc(C(=O)Nc2ccc3c(c2)OCCO3)cc1	HSF-1 act 118
O=C(Nc1ccc(Nc2ccccc2)cc1)c1cccc(F)c1	HSF-1 act 67
CN(C(=S)NC(=O)c1ccc(Cl)cc1)C1CCCCC1	none
Cc1ccc(CN2CCCC(CO)(Cc3ccccc3C)C2)s1 (stereo not given)	none
Cc1cc(C)n(CCC(=O)Nc2cccc(F)c2)n1	none
COc1ccc(-c2nnc3ccc(SCC(=O)NCC4CCCO4)nn23)cc1 (stereo not given)	HSF-1 act 95.3
C[n+]1cn(CC(O)COCc2ccccc2)c2ccccc21 (stereo not given)	none
CCCS(=O)(=O)c1cnc(C2COc3ccccc3O2)nc1N (stereo not given)	HSF1 inhib -80.1
Clc1ccc(CSc2nc3ccncc3[nH]2)cc1	HSF-1 act 55.9
O=[N+]([O-])c1cccnc1NCCc1c[nH]c2ccccc12	HSF-1 act 54
O=C(NCc1ccc(CNC(=O)c2ccco2)cc1)c1ccco1	none
COC(=O)NC(=S)Nc1ccc(Oc2ccc(Cl)cc2)c(Cl)c1	T cruzi inh 74.2
Cc1cc(C)c(NC(=O)CS(=O)CC(=O)NCCN2CCCCCC2)c(C)c1 (stereo not given)	none
Cn1c(=O)c(=O)n(C)c2cc(S(=O)(=O)Nc3ccc4c(c3)OCCO4)ccc21	HSF1 inhib -60
N/C(Cc1ccc(Cl)c(Cl)c1)=N\OC(=O)c1ccc(Br)o1	none
Cc1ccc2nc(N(CCCN(C)C)C(=O)CN3C(=O)c4ccccc4C3=O)sc2c1	T cruzi inh 61.2

Bioassay records (PubChem BioAssay)
